# Data taken from the EternaBench riboswitch data.
# Tested on: MS2 coat protein
# Assay: apparent Kd, MS2 coat protein; higher = weaker binding; RNA-MaP array
# How it was run: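 RNA designs were transcribed from sequenced DNA templates on an Illumina sequencing chip and then incubated at room temperature with fluorescently labeled MS2 coat protein at 1.5 nM to 3 μM, with or without input ligand, in Tris-HCl pH 7.5 buffer containing KCl, MgCl2, BSA, DTT, tRNA and Tween20. Incubation lasted 0.8–1.5 h at the lowest protein concentrations and 10–20 min at the highest. Apparent Kd is the median of binding-curve fits made for each cluster. Designs measured on fewer than 10 clusters were excluded.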
# [1] = designed as: ON switch for flavin mononucleotide, no ligand
# [2] = ligand present: flavin mononucleotide, designed as: ON switch for flavin mononucleotide
# [3] = designed as: OFF switch for flavin mononucleotide, no ligand
# [4] = ligand present: flavin mononucleotide, designed as: OFF switch for flavin mononucleotide
# [5] = designed as: OFF switch for theophylline, no ligand
# [6] = ligand present: theophylline, designed as: OFF switch for theophylline
# [7] = designed as: OFF switch for tryptophan, no ligand
# [8] = ligand present: tryptophan, designed as: OFF switch for tryptophan
Sequence,apparent Kd [3] [nM],apparent Kd [4] [nM],other results
UACUCACAUGAGGAUCACCCAUGUUGUCUCAAGAUAGGAUAUGACUGGCUAUGCAUCGGUUCAGAAGGAUCUUCUA,,,apparent Kd [1]: 19.7 nM; apparent Kd [2]: 11.3 nM
UUAGCACAUGAGGAUCACCCAUGUCUCGAUACCAGAUAAGUUCCGAUCCCUUGGCAGCGACAAGCUUGCAAACUGCGACUAUUCU,,,"apparent Kd (designed as: ON switch for theophylline, no ligand): 24.7 nM; apparent Kd (ligand present: theophylline, designed as: ON switch for theophylline): 25 nM"
AAAGACGACCAGAAGGAGCCGCCACAUGAGGAUCACCCAUGUAUGCAAAGAUAACUGGGUUAACGCUAGGAUAUGGUGGAGAAA,63.5,44.1,
GAUUGCGGUGUGAGGAUAUCUGUUUAACAAAAGCCAGAGAAGGCACAUGAGGAUCACCCAUGUAGAUGCCGGCC,8.38,10.5,
GCGAAGCGAGGAUAUUAAUCCGUACACAUGAGGAUCACCCAUGUGAAUCAAUCAUGUGGUUAAGAAGGCGCGUGGG,541,73.2,
UAAGAAGUCCAGAAGGUAGCCCUACCGUACAGCUAAGGAUAUGGCUCACCGGUUUCAACAUGAGGAUCACCCAUGUCCUCCCGG,,,apparent Kd [1]: 55.9 nM; apparent Kd [2]: 36.3 nM
UAUAAGGAAGGAUAUAGGCUGCAAAACAUGAGGAUCACCCAUGUGAACCGACGACGCCAACUAGAAGGUCCCUAUG,13.5,12.9,
CUUUGUGGCCAAGGAUAUCCUGGCACAGUACAUGAGGAUCACCCAUGUCGAAGACAUGGUCGUACGGAGAAGGUGGGCACCCUC,,,apparent Kd [1]: 511 nM
UGUGGGUCCGAAGAUACCAGCCAGCACAGCAUGUGUUUAAACAUGAGGAUCACCCAUGUCGGCCCUUGGCAGCUUGGUUUGGACG,,,apparent Kd [5]: 15.5 nM; apparent Kd [6]: 12.1 nM
GCUAUAUUUGAGAAGGGAGGAUGCUUCACAGAGCUUAGACCAGACAUGAGGAUCACCCAUGUGCCUCAGGAUAUCAAUAUCGAU,,,apparent Kd [1]: 27.3 nM; apparent Kd [2]: 8.5 nM
GGAGUGUGAGGAUAUGACGCGCCAGGCACACUUGAAUGCGCUCAGAAGGCACAUGAGGAUCACCCAUGUAAGCA,8.29,13.3,
UUCUUUGACGAGAAGGUCUCAACAUGAGGAUCACCCAUGUGAAUUAAUGGAACCAGGCCUGUUUAGAAGGAUAUCGCGGGAGUU,10.9,13.8,
CUAUGGGAUAAGGAUAUAAUAAUUGAGAAGGAGUUAGAAGGUAUAACAUGAGGAUCACCCAUGUGAGGGCCCUA,9.22,9.07,
CCUCGGCCAUCAGGAUAUCAUUCUCCGAUGCGGAACAUGAGGAUCACCCAUGUUGGGUACCCGUGUGAGAAGGGAUGCGUACGG,74.3,62.2,
ACUUACGGAAAGAAGGAGGGACAGUCACGGCGGGCGGACCACAUGAGGAUCACCCAUGUGCGAGCCUAGGAUAUUUAGGGUAGC,7.19,7.23,
GACAGAAGGUAGAAGGUGGUUCUCCUCACCCACUUUGAGGACAUGAGGAUCACCCAUGUCAAAACCAAGGAUAUACUACGUCGU,,,apparent Kd [1]: 89.8 nM; apparent Kd [2]: 18.2 nM
ACGUUCGCGGUAUCCAACCGGUUGUACAAACGAGGACCGGUACGGCCGCCACUCGUGAUUGUACAUGAGGAUCACCCAUGUGGCA,,,apparent Kd [7]: 17.6 nM; apparent Kd [8]: 17.2 nM
ACCUAUACUCCAGGAUAUCAAGACCGAUGACAUGAGGAUCACCCAUGUCAAUCAAAACCAUGACGUGAGAAGGGGAGGCUCGUC,,,apparent Kd [1]: 6.5 nM; apparent Kd [2]: 6.05 nM
CUCUUGGCCGCAGUACGUUUAUAGACCUAUCGAGGACCGGUACGGCCGCCACUCGGUUAGUCACAUGAGGAUCACCCAUGUGUCC,,,apparent Kd [7]: 17.7 nM; apparent Kd [8]: 29.9 nM
AAGAACAUGAGGAUCACCCAUGUGAUCGUUCGAGGACCGGUACGGCCGCCACUCGGACCUGUGUCCAGGCACGGGCCGACGCGAC,,,"apparent Kd (designed as: ON switch for tryptophan, no ligand): 77.8 nM; apparent Kd (ligand present: tryptophan, designed as: ON switch for tryptophan): 38.2 nM"
UCGAUGGUACCCGAUACCAGCAAUACAUCACAGACCUGAUACAUGAGGAUCACCCAUGUGUGCCCUUGGCAGCGGGUCCUGAAAA,,,apparent Kd [5]: 17.8 nM; apparent Kd [6]: 38.1 nM
ACAUCCACCAAGAAGGCUGGUGCGGCACUUAAGUCGUUCACAUGAGGAUCACCCAUGUCGUAUACAGAGGAUAUUGAGGUUUUC,39.1,38.7,
CUCGUACAUGAGGAUCACCCAUGUCAGGAUAUUACUGUCGAGUCCAAAACUAGAAAGGUAAGAAGGGACACAUU,13.3,17.8,
CCAUGUAAUGUAAGGAUAUUCCAGGUAAUUACUUUGAAGAAGGUACAUGAGGAUCACCCAUGUGGAAACGAAUG,18.6,64.5,
GGUCCAAUAGGAUAUACAUGAGGAUCACCCAUGUAAUGGAAGCUCGGGUUUUGGUACUGUAGAAGGAUUGGGAC,25.8,40.9,
GUACCUCAAGGAUAUGCCCGAUCUUACAUGAGGAUCACCCAUGUUGGCUCAGGGCUUAGGGCAGAAGGUGAGAAGU,6.38,7.52,
